Data published in ChEMBL document CHEMBL3124784, “Synthesis, in vitro antiplasmodial activity and cytotoxicity of a series of artemisinin-triazine hybrids and hybrid-dimers” (Eur J Med Chem, 2014).

How the values were obtained:
[1] = Resistance index, ratio of IC50 for asexual erythrocytic stage of chloroquine-resistant Plasmodium falciparum Dd2 to IC50 for asexual erythrocytic stage of chloroquine-sensitive Plasmodium falciparum NF54; type: functional
Plasmodium falciparum [2] = assay: Antiplasmodial activity against asexual erythrocytic stage of chloroquine-resistant Plasmodium falciparum Dd2 assessed as parasite growth inhibition after 48 hrs by lactate dehydrogenase assay; type: functional, organism-based; conditions: Dd2, 48 h
How it was run: (§1)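 pLDH assay (modified Makler method) on cultured parasites, 48 h exposure. Stocks 20 mg/mL in 100% DMSO, stored at −20 °C, diluted in complete medium on the day of analysis; suspensions tested if not fully dissolved. Two-fold serial dilutions over ten concentrations; references started at 1000 ng/mL. Full dose-response for IC50; triplicate on one occasion.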

Plasmodium falciparum [3] = assay: Potency index, ratio of pyrimethamine IC50 to compound IC50 for asexual erythrocytic stage of chloroquine-sensitive Plasmodium falciparum NF54; type: functional
Plasmodium falciparum [4] = assay: Antiplasmodial activity against asexual erythrocytic stage of chloroquine-sensitive Plasmodium falciparum NF54 assessed as parasite growth inhibition after 48 hrs by lactate dehydrogenase assay; type: functional, organism-based; conditions: NF54, 48 h; how it was run: as §1
[5] = Selectivity index, ratio of IC50 for CHO cells to IC50 for asexual erythrocytic stage of chloroquine-sensitive Plasmodium falciparum NF54; type: toxicity, cell-based; conditions: hamster; read-out: Ratio IC50
CHO = assay: Cytotoxicity against CHO cells after 48 hrs by MTT assay; type: cell-based; conditions: Cricetulus griseus
Plasmodium falciparum [6] = assay: Potency index, ratio of chloroquine IC50 to compound IC50 for asexual erythrocytic stage of chloroquine-sensitive Plasmodium falciparum NF54; type: functional

| SMILES | Ratio IC50 [1] | IC50 (Plasmodium falciparum [2]) [µM] | Ratio IC50 (Plasmodium falciparum [3]) | IC50 (Plasmodium falciparum [4]) [µM] | selectivity ratio [5] | IC50 (CHO) | Ratio IC50 (Plasmodium falciparum [6]) |
| --- | --- | --- | --- | --- | --- | --- | --- |
| COc1ccc(Nc2nc(NCCNCCO[C@H]3O[C@@H]4O[C@@]5(C)CC[C@H]6[C@H](C)CC[C@@H]([C@H]3C)[C@@]46OO5)nc(N3CCCCC3)n2)cc1.O=C(O)C(=O)O | 1.7 | 0.0463 | <=6000 | 0.028 | 105 | 3 µM |  |
| C[C@H]1[C@@H](O)O[C@@H]2O[C@@]3(C)CC[C@H]4[C@H](C)CC[C@@H]1[C@@]24OO3 [ARTENIMOL] | 9.7 | 0.0088 |  | 0.0009 | 162000 | 148 µM |  |
| C[C@H]1[C@@H](OCCNCCNc2nc(N3CCCCC3)nc(N3CCCCC3)n2)O[C@@H]2O[C@@]3(C)CC[C@H]4[C@H](C)CC[C@@H]1[C@@]24OO3.O=C(O)C(=O)O | 2.3 | 0.0475 | <=6000 | 0.0206 | 150 | 3.1 µM |  |
| CC[C@H]1CN2CCc3cc(OC)c(OC)cc3[C@@H]2C[C@@H]1C[C@H]1NCCc2cc(OC)c(OC)cc21 [EMETINE] |  |  |  |  |  | 0.1 µM |  |
| COc1ccc(Nc2nc(NCCNCCO[C@H]3O[C@@H]4O[C@@]5(C)CC[C@H]6[C@H](C)CC[C@@H]([C@H]3C)[C@@]46OO5)nc(N3CCOCC3)n2)cc1.O=C(O)C(=O)O | 1.5 | 0.0574 | <=6000 | 0.0385 | 81 | 3.1 µM |  |
| C[C@H]1[C@H](OC(=O)CCC(=O)O)O[C@@H]2O[C@@]3(C)CC[C@H]4[C@H](C)CC[C@@H]1[C@@]24OO3 [ARTESUNATE] |  | 0.0081 |  | < 0.0052 |  |  |  |
| COc1ccc(Nc2nc(NCCN(CCO[C@H]3O[C@@H]4O[C@@]5(C)CC[C@H]6[C@H](C)CC[C@@H]([C@H]3C)[C@@]46OO5)CCO[C@H]3O[C@@H]4O[C@@]5(C)CC[C@H]6[C@H](C)CC[C@@H]([C@H]3C)[C@@]46OO5)nc(N3CCOCC3)n2)cc1.O=C(O)C(=O)O | 1.4 | 0.0359 | <=6000 | 0.0258 | 35 | 0.9 µM |  |
| COc1ccc(Nc2nc(NCCN(CCO[C@H]3O[C@@H]4O[C@@]5(C)CC[C@H]6[C@H](C)CC[C@@H]([C@H]3C)[C@@]46OO5)CCO[C@H]3O[C@@H]4O[C@@]5(C)CC[C@H]6[C@H](C)CC[C@@H]([C@H]3C)[C@@]46OO5)nc(Nc3ccc(OC)cc3)n2)cc1.O=C(O)C(=O)O | 1.9 | 0.0106 | <=6000 | 0.0055 | > 18200 | > 100 µg/mL | 2 |
| C[C@H]1[C@@H](OCCN(CCNc2nc(Nc3ccccc3)nc(N3CCOCC3)n2)CCO[C@H]2O[C@@H]3O[C@@]4(C)CC[C@H]5[C@H](C)CC[C@@H]([C@H]2C)[C@@]35OO4)O[C@@H]2O[C@@]3(C)CC[C@H]4[C@H](C)CC[C@@H]1[C@@]24OO3.O=C(O)C(=O)O | 1.3 | 0.0103 | <=6000 | 0.0079 | > 13500 | > 100 µg/mL |  |
| C[C@H]1[C@@H](OCCN(CCNc2nc(Nc3ccccc3)nc(Nc3ccccc3)n2)CCO[C@H]2O[C@@H]3O[C@@]4(C)CC[C@H]5[C@H](C)CC[C@@H]([C@H]2C)[C@@]35OO4)O[C@@H]2O[C@@]3(C)CC[C@H]4[C@H](C)CC[C@@H]1[C@@]24OO3.O=C(O)C(=O)O | 0.8 | 0.0103 | <=6000 | 0.0129 | 54 | 0.7 µM |  |
| C[C@H]1[C@@H](OCCNCCNc2nc(Nc3ccccc3)nc(Nc3ccccc3)n2)O[C@@H]2O[C@@]3(C)CC[C@H]4[C@H](C)CC[C@@H]1[C@@]24OO3.O=C(O)C(=O)O | 2.2 | 0.0591 | <=6000 | 0.0272 | 588 | 16 µM |  |
| COc1ccc(Nc2nc(NCCNCCO[C@H]3O[C@@H]4O[C@@]5(C)CC[C@H]6[C@H](C)CC[C@@H]([C@H]3C)[C@@]46OO5)nc(NCCN(C(C)C)C(C)C)n2)cc1.O=C(O)C(=O)O | 1.9 | 0.0747 | <=6000 | 0.0391 | 23 | 0.9 µM |  |
| CCc1nc(N)nc(N)c1-c1ccc(Cl)cc1 [PYRIMETHAMINE] |  | 60.7 |  | 33 |  | 271 µM |  |
| COc1ccc(Nc2nc(NCCN(CCO[C@H]3O[C@@H]4O[C@@]5(C)CC[C@H]6[C@H](C)CC[C@@H]([C@H]3C)[C@@]46OO5)CCO[C@H]3O[C@@H]4O[C@@]5(C)CC[C@H]6[C@H](C)CC[C@@H]([C@H]3C)[C@@]46OO5)nc(N3CCCCC3)n2)cc1.O=C(O)C(=O)O | 1.2 | 0.0136 | <=6000 | 0.0116 | 1470 | 17 µM |  |
| COc1ccc(Nc2nc(NCCN(CCO[C@H]3O[C@@H]4O[C@@]5(C)CC[C@H]6[C@H](C)CC[C@@H]([C@H]3C)[C@@]46OO5)CCO[C@H]3O[C@@H]4O[C@@]5(C)CC[C@H]6[C@H](C)CC[C@@H]([C@H]3C)[C@@]46OO5)nc(NCCN(C(C)C)C(C)C)n2)cc1.O=C(O)C(=O)O | 1 | 0.0331 | <=6000 | 0.0318 | > 3080 | > 100 µg/mL |  |
| C[C@H]1[C@@H](OCCNCCNc2nc(N3CCOCC3)nc(N3CCOCC3)n2)O[C@@H]2O[C@@]3(C)CC[C@H]4[C@H](C)CC[C@@H]1[C@@]24OO3.O=C(O)C(=O)O | 4.4 | 0.085 | <=6000 | 0.0193 | 160 | 3.1 µM |  |
| COc1ccc(Nc2nc(NCCNCCO[C@H]3O[C@@H]4O[C@@]5(C)CC[C@H]6[C@H](C)CC[C@@H]([C@H]3C)[C@@]46OO5)nc(Nc3ccccc3)n2)cc1.O=C(O)C(=O)O | 1.5 | 0.0288 | <=6000 | 0.0198 | > 5050 | > 100 µg/mL |  |
